ChEMBL document CHEMBL4823317, “Synthesis, in vitro cytotoxicity and biological evaluation of twenty novel 1,3-benzenedisulfonyl piperazines as antiplatelet agents” (Bioorg Med Chem, 2021)
pIC50: −log10 of the molar value.

Legend:
Blood [1] = assay: Anti-platelet aggregation activity in rabbit venous blood assessed as inhibition of ADP-induced aggregation at 1.3 uM pre-treated for 2 mins followed by ADP addition by Born turbidimetric method relative to control; assay type: functional; conditions: Oryctolagus cuniculus
Method in brief: (§1)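 Platelet-rich plasma from male rabbit (2–3 kg) ear-vein blood, citrate anticoagulated (3.8%, 9:1), spun 1000 rpm 10 min at room temperature; platelet-poor plasma (3000 rpm 10 min) as blank. Compound at 1.3 µM, from DMSO solution (DMSO 0.5% v/v vehicle control), preincubated 2 min in PRP before inducer. Inhibition% = (1 − D/S) × 100, where S is aggregation with solvent.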

Blood [2] = assay: Anti-platelet aggregation activity in rabbit venous blood assessed as inhibition of arachidonic acid-induced aggregation pre-treated for 2 mins followed by ADP addition by Born turbidimetric method; assay type: functional, tissue-based; conditions: Oryctolagus cuniculus
Method in brief: (§2)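 Rabbit PRP Born turbidimetry with the same 2 min compound preincubation. ADP or arachidonic acid as inducer. Compounds tested at 1.3, 0.65 and 0.325 µM. Inhibition% = (1 − D/S) × 100 versus the solvent control, and IC50 calculated from these inhibition rates.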

Blood [3] = assay: Anti-platelet aggregation activity in rabbit venous blood assessed as inhibition of arachidonic acid-induced aggregation at 1.3 uM pre-treated for 2 mins followed by ADP addition by Born turbidimetric method relative to control; assay type: functional; conditions: Oryctolagus cuniculus; method in brief: as §1
Blood [4] = assay: Anti-platelet aggregation activity in rabbit venous blood assessed as inhibition of collagen-induced aggregation at 1.3 uM pre-treated for 2 mins followed by ADP addition by Born turbidimetric method relative to control; assay type: functional; conditions: Oryctolagus cuniculus; method in brief: as §1
[5] = Cytotoxicity against mouse L929 cells assessed as cell survival at 10 uM incubated for 48 hrs by CCK-8 assay relative to control; assay type: cell-based; conditions: read-out: Activity
Method in brief: (§3)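 L929 mouse fibroblasts seeded at 10,000 cells/well in RPMI-1640 and allowed to attach 24 h at 37 °C. Compounds then added at 10 and 100 µM for 48 h at 37 °C. Medium replaced with fresh medium, CCK-8 added, 30 min further incubation, absorbance read at 450 nm. Viability = Abs(test)/Abs(control) × 100%.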

[6] = Cytotoxicity against mouse L929 cells assessed as cell survival at 100 uM incubated for 48 hrs by CCK-8 assay relative to control; assay type: cell-based; conditions: read-out: Activity; method in brief: as §3
Blood [7] = assay: Anti-platelet aggregation activity in rabbit venous blood assessed as inhibition of ADP-induced aggregation pre-treated for 2 mins followed by ADP addition by Born turbidimetric method; assay type: functional, tissue-based; conditions: Oryctolagus cuniculus; method in brief: as §2

| SMILES | inhibition at 1.3 µM (Blood [1]) | pIC50 (Blood [2]) | inhibition at 1.3 µM (Blood [3]) | inhibition at 1.3 µM (Blood [4]) | viability at 48 h, 10 µM [5] | viability at 48 h, 100 µM [6] | pIC50 (Blood [7]) |
| --- | --- | --- | --- | --- | --- | --- | --- |
| CCOc1ccc(S(=O)(=O)N2CCN(c3ccccc3C)CC2)cc1S(=O)(=O)N1CCN(c2ccccc2C)CC1 | 28.9% | 6.19 | 33.1% | 41.6% |  |  |  |
| COc1ccc(S(=O)(=O)N2CCN(c3ccccc3F)CC2)cc1S(=O)(=O)N1CCN(c2ccccc2F)CC1 | 28% | 6.32 | 40.6% | 28.8% | 77.8% | 66.7% |  |
| COc1ccc(S(=O)(=O)N2CCN(Cc3ccccc3)CC2)cc1S(=O)(=O)N1CCN(Cc2ccccc2)CC1 | 33.2% | 6.48 | 38.5% | 22.8% | 55.6% | 22.2% | 5.94 |
| COc1ccc(S(=O)(=O)N2CCN(c3ccccc3)CC2)cc1S(=O)(=O)N1CCN(c2ccccc2)CC1 | 27.9% |  | 15.7% | 20.4% |  |  |  |
| CCOc1ccc(S(=O)(=O)N2CCN(c3cccc(C)c3)CC2)cc1S(=O)(=O)N1CCN(c2cccc(C)c2)CC1 | 50.3% | 6.37 | 34.8% | 48.8% | 56.6% | 33.3% | 6.35 |
| CCOc1ccc(S(=O)(=O)N2CCN(Cc3ccccc3)CC2)cc1S(=O)(=O)N1CCN(Cc2ccccc2)CC1 | 24% |  | 20.1% | 49.8% | 55.6% | 22.2% |  |
| COc1ccc(S(=O)(=O)N2CCN(C)CC2)cc1S(=O)(=O)N1CCN(C)CC1 | 38.2% |  | 29.5% | 52.6% | 77.8% | 33.3% | 6.01 |
| COc1ccccc1N1CCN(S(=O)(=O)c2ccc(OC)c(S(=O)(=O)N3CCN(c4ccccc4OC)CC3)c2)CC1 | 28.7% |  | 28.1% | 27.6% |  |  |  |
| CCOc1ccc(S(=O)(=O)N2CCN(C(C)C)CC2)cc1S(=O)(=O)N1CCN(C(C)C)CC1 | 36.4% |  | 24.9% | 39% |  |  | 6.10 |
| COc1ccc(S(=O)(=O)N2CCN(C(C)C)CC2)cc1S(=O)(=O)N1CCN(C(C)C)CC1 | 28.4% |  | 27.1% | 49.4% |  |  |  |
| COc1ccc(S(=O)(=O)N2CCN(c3ccccc3C)CC2)cc1S(=O)(=O)N1CCN(c2ccccc2C)CC1 | 38.9% | 6.44 | 36.9% | 32.1% |  |  | 6.02 |
| COc1ccc(S(=O)(=O)N2CCN(c3ccc(C)cc3)CC2)cc1S(=O)(=O)N1CCN(c2ccc(C)cc2)CC1 | 30.4% | 6.17 | 34.1% | 32.6% |  |  |  |
| CCOc1ccc(S(=O)(=O)N2CCN(CC)CC2)cc1S(=O)(=O)N1CCN(CC)CC1 | 28.8% |  | 29.9% | 41.7% |  |  |  |
| CCOc1ccc(S(=O)(=O)N2CCN(c3ccccc3F)CC2)cc1S(=O)(=O)N1CCN(c2ccccc2F)CC1 | 21% |  | 25.8% | 50.3% | 70.4% | 3.7% |  |
| CCOc1ccc(S(=O)(=O)N2CCN(c3ccc(C)cc3)CC2)cc1S(=O)(=O)N1CCN(c2ccc(C)cc2)CC1 | 43.6% | 6.59 | 43% | 28.5% | 51.8% | 7.4% | 6.14 |
| CCN1CCN(S(=O)(=O)c2ccc(OC)c(S(=O)(=O)N3CCN(CC)CC3)c2)CC1 | 24.3% |  | 22.4% | 42.6% |  |  |  |
| CCOc1ccc(S(=O)(=O)N2CCN(c3ccccc3OC)CC2)cc1S(=O)(=O)N1CCN(c2ccccc2OC)CC1 | 25.5% |  | 23.1% | 25.2% |  |  |  |
| CCOc1ccc(S(=O)(=O)N2CCN(C)CC2)cc1S(=O)(=O)N1CCN(C)CC1 | 24.5% |  | 18.1% | 29.5% |  |  |  |
| CCOc1ccc(S(=O)(=O)N2CCN(c3ccccc3)CC2)cc1S(=O)(=O)N1CCN(c2ccccc2)CC1 | 40.1% |  | 23.6% | 26.9% |  |  | 6.04 |
| CC(=O)Oc1ccccc1C(=O)O [ASPIRIN] | 46.3% | 6.37 | 38.5% | 49.1% |  |  | 6.36 |
| COc1ccc(S(=O)(=O)N2CCN(c3cccc(C)c3)CC2)cc1S(=O)(=O)N1CCN(c2cccc(C)c2)CC1 | 21.1% | 6.15 | 33.7% | 54.2% | 85.2% | 66.7% |  |
| COc1ccc(C(=O)NCc2cccnc2)cc1C(=O)NCc1cccnc1 [PICOTAMIDE] | 45.5% | 6.47 | 37.1% | 49.2% |  |  | 6.33 |
